Compound activity: PubChem BioAssay, several laboratories
PostGolgi yeast: phenotypic screen on post-Golgi transport, primary screen; post-Golgi transport phenotypic cell assay; inhibition, % at 10 µM; 98,000 tested, 0.9% active; AID 739, 2007;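 note: yeast cells grown in 1536-well plates; yeast grown about 18 h at 30C before absorbance read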
E coli WT exp: growth inhibitors of wild-type E. coli, primary screen, strain BW25113, expanded library, OD600. OD600 absorbance. growth inhibition, % at 100 µM. AID 710, 2007. 98,000 tested, 0.15% active;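 active = growth inhibition above about 50% at one test dose, limit read from the data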;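 note: growth measured after 20 h incubation at 37 °C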
Ecoli tolC: growth inhibitors of E. coli tolC mutant, primary screen, strain BW25113 ΔtolC::kan, 384-well; growth inhibition, % at 10 µM (by protocol); OD615; 65,000 tested, 2.2% active;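 active = growth inhibition at or above a cutoff equal to the mean over every tested compound plus 3 SD, cut at about 60% in these data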;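 note: growth measured after 20 h incubation at 37 °C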
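Test system – E. coli BW25113 ΔtolC::kan, tolC deletion mutant strain · Detection – OD at 615 nm · Buffer or medium – LB with kanamycin 50 µg/mL · Times – 20 h compound exposure of bacteria at 37 °C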
Cav32 inh: Cav3.2 calcium influx blockers – cell-based, Fluo-4 calcium fluorescence, FDSS, MLSMR library, primary screen | 100,000 tested, 4% active | Cav3.2-expressing cells; active compounds read low | B-score at 10 µM | Voltage-dependent T-type calcium channel subunit alpha-1H (Homo sapiens), O95180;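 active = single-dose well whose peak fluorescence ratio is a statistical outlier from its plate by either plate-standardised score or position-corrected B-score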
Target sequence (O95180 whole entry, looked up): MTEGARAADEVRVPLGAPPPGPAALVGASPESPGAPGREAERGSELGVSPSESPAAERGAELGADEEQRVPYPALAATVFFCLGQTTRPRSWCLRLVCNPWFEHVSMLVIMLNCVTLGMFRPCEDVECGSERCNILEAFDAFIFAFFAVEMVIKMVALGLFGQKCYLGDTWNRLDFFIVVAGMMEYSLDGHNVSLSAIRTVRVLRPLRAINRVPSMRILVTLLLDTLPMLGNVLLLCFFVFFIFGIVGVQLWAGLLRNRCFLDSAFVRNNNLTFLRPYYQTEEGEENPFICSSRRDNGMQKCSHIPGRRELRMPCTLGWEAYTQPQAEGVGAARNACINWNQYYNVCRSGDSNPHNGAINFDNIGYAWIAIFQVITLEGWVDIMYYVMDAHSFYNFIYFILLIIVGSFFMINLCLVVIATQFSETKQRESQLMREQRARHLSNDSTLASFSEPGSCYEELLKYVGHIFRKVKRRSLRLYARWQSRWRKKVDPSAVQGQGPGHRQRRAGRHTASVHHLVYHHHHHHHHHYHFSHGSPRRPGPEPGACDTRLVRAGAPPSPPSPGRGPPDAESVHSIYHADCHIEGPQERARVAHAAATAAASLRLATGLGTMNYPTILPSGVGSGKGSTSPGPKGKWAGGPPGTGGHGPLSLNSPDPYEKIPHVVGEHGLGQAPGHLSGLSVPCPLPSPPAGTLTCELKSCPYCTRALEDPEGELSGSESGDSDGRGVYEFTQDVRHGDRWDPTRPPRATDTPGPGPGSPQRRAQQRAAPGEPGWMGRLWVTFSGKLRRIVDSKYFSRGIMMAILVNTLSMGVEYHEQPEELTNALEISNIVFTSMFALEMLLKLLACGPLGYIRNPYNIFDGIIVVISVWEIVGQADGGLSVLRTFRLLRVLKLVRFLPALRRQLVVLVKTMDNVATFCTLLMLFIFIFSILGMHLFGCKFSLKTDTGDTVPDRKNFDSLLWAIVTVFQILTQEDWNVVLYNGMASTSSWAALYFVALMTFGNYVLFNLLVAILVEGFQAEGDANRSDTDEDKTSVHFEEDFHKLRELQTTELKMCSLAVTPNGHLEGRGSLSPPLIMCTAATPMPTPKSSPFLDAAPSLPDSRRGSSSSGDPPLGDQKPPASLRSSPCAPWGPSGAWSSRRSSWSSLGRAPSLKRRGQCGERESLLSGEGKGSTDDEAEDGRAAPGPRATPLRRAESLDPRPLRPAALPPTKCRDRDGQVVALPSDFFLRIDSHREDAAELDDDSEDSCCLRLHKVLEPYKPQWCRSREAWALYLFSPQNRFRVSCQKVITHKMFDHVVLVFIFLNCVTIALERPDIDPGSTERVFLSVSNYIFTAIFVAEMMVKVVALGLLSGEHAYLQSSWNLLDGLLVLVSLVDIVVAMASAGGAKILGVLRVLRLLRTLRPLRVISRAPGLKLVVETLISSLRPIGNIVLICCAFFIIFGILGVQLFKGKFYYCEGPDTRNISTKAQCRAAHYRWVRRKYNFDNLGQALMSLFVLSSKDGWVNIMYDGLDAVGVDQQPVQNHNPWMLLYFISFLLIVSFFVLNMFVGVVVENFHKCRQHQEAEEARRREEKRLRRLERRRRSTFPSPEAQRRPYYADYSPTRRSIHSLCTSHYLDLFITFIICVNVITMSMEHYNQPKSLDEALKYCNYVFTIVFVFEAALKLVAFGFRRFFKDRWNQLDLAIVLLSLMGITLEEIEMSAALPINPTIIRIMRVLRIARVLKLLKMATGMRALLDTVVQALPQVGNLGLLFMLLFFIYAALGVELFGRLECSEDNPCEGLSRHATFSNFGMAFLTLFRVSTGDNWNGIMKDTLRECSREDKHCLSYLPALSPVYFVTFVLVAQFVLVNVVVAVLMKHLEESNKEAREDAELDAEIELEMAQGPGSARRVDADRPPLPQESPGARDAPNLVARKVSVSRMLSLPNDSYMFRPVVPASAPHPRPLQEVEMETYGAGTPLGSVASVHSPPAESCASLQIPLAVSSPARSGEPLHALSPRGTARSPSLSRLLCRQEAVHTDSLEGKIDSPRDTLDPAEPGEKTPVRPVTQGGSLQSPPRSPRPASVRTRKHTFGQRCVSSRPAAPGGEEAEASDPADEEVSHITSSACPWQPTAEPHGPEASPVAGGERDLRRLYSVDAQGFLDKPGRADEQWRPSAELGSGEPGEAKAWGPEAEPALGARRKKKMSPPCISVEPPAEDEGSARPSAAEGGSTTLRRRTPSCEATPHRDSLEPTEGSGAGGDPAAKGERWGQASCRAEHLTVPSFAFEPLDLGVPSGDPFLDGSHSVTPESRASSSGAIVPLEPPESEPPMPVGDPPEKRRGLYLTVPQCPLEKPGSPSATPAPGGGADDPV
PostGolgi ctrl: growth inhibition of yeast control strain, primary screen, counter-screen for post-Golgi transport modulator project. inhibition, % at 10 µM. 98,000 tested, 5% active. AID 738, 2007. efflux-deficient yeast background strain, growth absorbance A615, 16 h
* marks the source's active call; other numbers are inactive results; nt = no result shown. Hits are enriched below; roughly 8.4% of the tested compounds scored in any of these assays. Cut-off read from the data, not from the text of the source, unless noted: active = inhibition above about 30%; inactive = the rest.

SMILES | PostGolgi yeast | E coli WT exp | Ecoli tolC | Cav32 inh | PostGolgi ctrl
Cc1ccc(CSc2nc3ccccc3cc2C=O)cc1 | 75* | 5 | nt | 0.053 | 38*
Cc1ccc(C2CC(C(F)(F)F)n3ncc(C(=O)NCc4ccco4)c3N2)cc1 (configuration not stated) | -9 | -2 | 18 | -5.8* | 17
CC1CCc2c(sc(NS(=O)(=O)c3ccccc3)c2C(=O)OC(C)C)C1 (configuration not stated) | nt | nt | nt | -5.1* | nt
CC(C)(C)c1cc(CNC2CS(=O)(=O)C[C@@H]2O)cc(C(C)(C)C)c1O (some centres not stated) | -5 | 5 | 6 | -0.25 | 4
Cc1ccc2[nH]c(=O)c(C(c3nnnn3C3CCCC3)N(Cc3cccnc3)Cc3ccco3)cc2c1 (configuration not stated) | -6 | -12 | 63* | -2.1 | 5
O=C(c1ccccc1)c1coc2ccc(O)c(Cl)c12 | -2 | 12 | 20 | -0.15 | 5
COC(=O)CCC(=O)Nc1nc(-c2ccccc2)cs1 | nt | nt | -16 | -0.34 | nt
CCc1c(C(=O)Nc2ccncc2)csc1C | 14 | 5 | -3 | -0.093 | 21
CC(C)c1ccc(-c2nn(-c3ccccc3)cc2C2C(C#N)=C(N)OC3=C2C(=O)CC(C)(C)C3)cc1 (configuration not stated) | -11 | -16 | nt | -5.3* | 15
O=c1c2cccc3c2c(nn1CN1CCOCC1)-c1ccccc1-3 | 41* | 14 | 80* | 1.3 | 2
Nc1cc(-c2ccc(Cl)cc2)nn1S(=O)(=O)c1ccccc1 | -6 | -1 | nt | -1.2 | 14
O=C(Cc1ccccc1)NCc1nc2ccccc2[nH]1 | nt | nt | -3 | 0.059 | nt
COc1ccc(NC(=O)C2CCN(c3cc(C)nc(-c4ccccc4)n3)CC2)cc1 | -5 | -9 | 29 | -5.9* | 15
O=C(NCc1cccnc1)c1ccc(CN2CCc3ccccc3C2)cc1 | nt | nt | nt | 0.42 | nt
COC(=O)C1=C(C(=O)OC)[C@@H]2Nc3ccccc3[C@@]23C[C@@H](C(=O)OC)N(C(=O)CC(C)C)C3=N1 | nt | nt | nt | 0.1 | nt
Cc1cc(-c2nc3c4c5c(sc4[nH]c(=O)n3n2)CCC5)c(C)o1 | 0 | 1 | 29 | -0.45 | 31*
Nc1nc2ccc(Oc3ccccc3)cc2s1 | 10 | 29 | 26 | -2.4 | 32*
CCCSc1nc(C)nc2c1c(=O)n(C)c(=O)n2C | -4 | 3 | nt | 0.32 | -3
COCCn1c(SCC(=O)Nc2cccc(C)c2)nnc1C(C)C | 0 | 1 | -1 | 0.75 | -1
Cc1cc(C(=O)CSc2nnc(C3COc4ccccc4O3)n2C)c(C)n1-c1ccc(F)cc1 (configuration not stated) | 5 | -10 | 53 | -7.9* | 30
CCCC(=O)N1CCN(c2nc(CC(C)C)c3c(c2C#N)CCC3)CC1 | 17 | 9 | 2 | -5.5* | 12
COC(=O)[C@H]1[C@@H](C)N(Cc2ccccc2)C(=O)N[C@H]1c1ccccc1 | nt | nt | nt | 0.46 | nt
Cn1c(/C(C#N)=C/C2CC=CCC2)nc2ccccc21 (configuration not stated) | -9 | -2 | 3 | 0.41 | 24
Cc1nnc(SCC(=O)N2c3ccccc3Sc3ccccc32)n1N | -4 | -2 | -8 | 0.48 | 5
CCOC(=O)/C(=C\c1ccccc1)C(=O)c1cc(C(C)=O)c(Nc2ccccc2)s1 | 19 | -21 | nt | -1.1 | 60*
SMILES | PostGolgi yeast | E coli WT exp | Ecoli tolC | Cav32 inh | PostGolgi ctrl
O=C(CSc1nnc(-c2ccccc2Cl)o1)N1CCCCC1 | 4 | 8 | 5 | -4.2* | -3
COc1cc2c(cc1OC)CN(Cc1ccc(C)s1)CC2 | -1 | 8 | nt | 0.064 | 43*
O=C(CSc1nc2ccccc2[nH]1)Nc1ccc(F)c(F)c1 | 28 | 19 | nt | -4.4* | 5
O=C(Nc1ccc(/C=C/c2nc3ccccc3o2)cc1)c1ccc(F)cc1 | 7 | -12 | nt | -1.6 | -1
CC(C)=CC1C=C(C)C(C)C2C(=O)NNC(=O)C12 (configuration not stated) | -5 | 1 | nt | -0.0097 | 0
CCn1c2ccccc2c2cc(/C=N/NC(=O)c3cccc(C)c3)ccc21 | -2 | -8 | nt | -4.2* | 34*
Cc1cccc(C(=O)N/N=C/c2ccncc2)c1 | -2 | -6 | nt | -0.25 | -5
Cc1ccc(C2NNC(=O)C2NC(=O)c2ccccc2)cc1 (configuration not stated) | 2 | 9 | nt | 0.31 | -5
O=S(=O)(Nc1nc2ccccc2nc1NCc1ccco1)c1ccccc1 | 12 | 1 | 71* | -1.3 | 28
CCOC(=O)c1c(C)c(C(=O)Nc2cc(OC)ccc2OC)c(C)n1CC | 16 | 5 | 68* | -2.9 | 28
Cc1ccc(CN2C3=NCCCN3c3ccccc32)cc1 | 0 | 11 | 3 | 0.018 | 1
O=C(Nc1nc(-c2ccc3c(c2)OCO3)cs1)C1COc2ccccc2O1 (configuration not stated) | -1 | -7 | 55 | -5.3* | 14
COC(=O)CSc1nnc(CSc2nc(C)cc(C)n2)n1Cc1ccco1 | -4 | 4 | -10 | 0.025 | -7
O=C(CCN1C(=O)C2C3C=CC(C3)C2C1=O)NCCN1CCCc2ccccc21 (configuration not stated) | -2 | -3 | -2 | 0.62 | 39*
CC(=O)Nc1ccc(S(=O)(=O)Nc2ncccn2)cc1 | -4 | 1 | -9 | -0.3 | -12
CCOC(=O)Cc1csc(NC(=O)CCCCCN2C(=O)c3cccc4cccc(c34)C2=O)n1 | nt | nt | nt | 1.2 | nt
COC(=O)c1c(C)oc2ccc(NS(=O)(=O)c3cccs3)cc12 | 9 | -3 | 45 | -4.9* | 25
CN=C(Nc1ccc2c(c1)OCO2)SC1CC(=O)N(c2ccccc2)C1=O (configuration not stated) | -7 | 0 | 15 | -3.6 | 2
Cc1ccccc1-c1nn2c(-c3ccccc3)nnc2s1 | 5 | 2 | 19 | -1.3 | 41*
Oc1ccc(Cl)cc1CNc1ccc(Br)cn1 | 0 | 13 | 7 | -0.85 | 48*
Cc1cc(C)c(NC(=O)c2ccc(CN3CCc4ccccc4C3)cc2)c(C)c1 | 1 | -6 | nt | -4.3* | 13
CCCCSC1=C(C#N)C(c2ccccc2C)CC(=O)N1 (configuration not stated) | 11 | -1 | -9 | 0.8 | 33*
CC(C)(C)OC(=O)NCCCCCNC(=O)c1[nH]cnc1C(=O)N[C@@H](CCCCNC(=O)OC(C)(C)C)C(=O)OC(C)(C)C | nt | nt | nt | -2.7* | nt
CCOC(=O)N1CCN(S(=O)(=O)c2cccc3nonc23)CC1 | 19 | -5 | -6 | -0.3 | 6
CC(C)C1Cc2[nH]c(=O)c(C(=O)O)cc2CO1 (configuration not stated) | 6 | -3 | -8 | -0.65 | 6
SMILES | PostGolgi yeast | E coli WT exp | Ecoli tolC | Cav32 inh | PostGolgi ctrl
CCOC(=O)C1CCCN(C(=O)CN2CCN(Cc3ccc(Cl)cc3)C2=O)C1 (configuration not stated) | -2 | 1 | 9 | nt | 28
CCOC(=O)Cn1nnnc1CN(CCc1ccccc1)Cc1cc2cc(CC)ccc2[nH]c1=O | 0 | -9 | nt | -4.4* | 21
Cc1ccc(-n2c(SCC(=O)Nc3cc(C)on3)nc3c([nH]c4ccccc43)c2=O)cc1 | -10 | -5 | nt | nt | -1
COc1ccc(-c2csc(N(CC3CCCO3)C(=O)c3ccco3)n2)cc1 (configuration not stated) | 18 | 5 | 61* | -1 | 24
O=C(CN1C(=O)c2ccccc2C1=O)Nc1ccccc1C(=O)N1CCCC1 | 3 | 2 | -24 | 0.76 | 2
COc1ccc(CC(=O)NC2CCN(CC(=O)Nc3ccc4c(c3)OCCO4)CC2)cc1OC | -8 | -1 | -15 | 0.81 | 37*
